Experimental data from ChEMBL document CHEMBL3853289, “Eucarobustols A-I, Conjugates of Sesquiterpenoids and Acylphloroglucinols from Eucalyptus robusta” (J Nat Prod, 2016).
pIC50: −log10 of the molar value.

Experiments:
[1] = Cytotoxicity against human A549 cells assessed as reduction in cell viability incubated for 72 hrs by SRB assay; assay type: functional, cell-based; conditions: A549, 72 h
Method in brief: (§1)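 Cytotoxicity was tested against the HL-60 human leukemia and A-549 human lung adenocarcinoma lines, with adriamycin as the positive control. Potency was expressed as IC50.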

[2] = Cytotoxicity against human HL60 cells assessed as reduction in cell viability after 72 hrs by MTT assay; assay type: functional, cell-based; conditions: HL-60, 72 h; method in brief: as §1
[3] = biological target: T1, Tyrosine-protein phosphatase non-receptor type 1 (Homo sapiens, UniProt P18031); assay: Inhibition of PTP1B (unknown origin) using pNPP as substrate after 3 mins by colorimetric analysis
T1 sequence (P18031 whole entry): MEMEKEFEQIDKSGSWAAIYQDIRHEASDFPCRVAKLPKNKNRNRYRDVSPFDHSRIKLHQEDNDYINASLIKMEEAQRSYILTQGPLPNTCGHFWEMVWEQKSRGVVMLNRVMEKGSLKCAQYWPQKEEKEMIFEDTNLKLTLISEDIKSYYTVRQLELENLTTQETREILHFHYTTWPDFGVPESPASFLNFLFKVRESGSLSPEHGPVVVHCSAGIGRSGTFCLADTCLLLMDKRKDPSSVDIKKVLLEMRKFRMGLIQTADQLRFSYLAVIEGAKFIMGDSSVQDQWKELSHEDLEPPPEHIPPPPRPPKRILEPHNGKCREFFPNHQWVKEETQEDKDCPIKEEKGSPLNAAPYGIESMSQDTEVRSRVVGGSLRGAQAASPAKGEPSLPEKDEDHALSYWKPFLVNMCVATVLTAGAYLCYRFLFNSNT

Row | SMILES | pIC50 [1] | pIC50 [2] | pIC50 [3]
1 | CC(C)C[C@H](c1c(O)c(C=O)c(O)c(C=O)c1O)[C@@H]1CC[C@@](C)(O)[C@@H]2[C@@H]3[C@H](CC[C@]21C)C3(C)C | < 5.00 | < 5.00 | –
2 | CC(=O)CC[C@@H]1[C@H]([C@H]2C(=O)CC[C@]2(C)[C@H](CC(C)C)c2c(O)c(C=O)c(O)c(C=O)c2O)C1(C)C | < 5.00 | < 5.00 | –
3 | CC(C)C[C@@H](c1c(O)c(C=O)c(O)c(C=O)c1O)[C@H]1CC[C@@H](C)[C@@]2(C)C1=CC[C@@H]1[C@H]2C1(C)C | – | – | 5.37
4 | CC1=C2CC[C@](C)([C@@H](CC(C)C)c3c(O)c(C=O)c(O)c(C=O)c3O)[C@H]2[C@H]2[C@@H](CC1)C2(C)C | < 5.00 | < 5.00 | 5.35
5 | CC(C)C[C@H](c1c(O)c(C=O)c(O)c(C=O)c1O)[C@@]1(C)CC[C@H]2C1=C[C@H](C(C)(C)O)CC[C@H]2C | < 5.00 | < 5.00 | –
6 | CC(C)C[C@H](c1c(O)c(C=O)c(O)c(C=O)c1O)[C@@]1(C)CC=C2[C@H](C)CC[C@@H]3[C@H]([C@@H]21)C3(C)C | < 5.00 | < 5.00 | 5.52
7 | C=C(C)[C@@H]1C=C2[C@@H](C)CC[C@@H]([C@@H](CC(C)C)c3c(O)c(C=O)c(O)c(C=O)c3O)[C@]2(C)CC1 | – | – | 5.54
8 | CC(C)C[C@@H](c1c(O)c(C=O)c(O)c(C=O)c1O)[C@@]1(C)CCC2=C1[C@H]1[C@@H](CC[C@H]2C)C1(C)C | < 5.00 | < 5.00 | 5.80
9 | CC(C)C[C@@H](c1c(O)c(C=O)c(O)c(C=O)c1O)[C@@H]1CC[C@@](C)(O)[C@@H]2[C@@H]3[C@H](CC[C@]21C)C3(C)C | < 5.00 | < 5.00 | –
10 | CC(C)CC(c1c(O)c(C=O)c(O)c(C=O)c1O)[C@@]1(C)CC[C@H]2C1=C[C@H](C(C)(C)O)CC[C@H]2C (some centres not stated) | < 5.00 | < 5.00 | –
11 | CC(C)C[C@@H](c1c(O)c(C=O)c(O)c(C=O)c1O)[C@@]1(C)CC=C2[C@H](C)CC[C@@H]3[C@H]([C@@H]21)C3(C)C | < 5.00 | < 5.00 | 5.74
12 | CO[C@]1(C)CC[C@@H]2[C@H]([C@H]3[C@H]1CC[C@]3(C)[C@@H](CC(C)C)c1c(O)c(C=O)c(O)c(C=O)c1O)C2(C)C | < 5.00 | < 5.00 | 5.39
13 | CC(C)C[C@H](c1c(O)c(C=O)c(O)c(C=O)c1O)[C@H]1CC[C@@H](C)[C@@]2(C)C1=CC[C@@H]1[C@H]2C1(C)C | – | – | 5.89
14 | CC(C)CC(c1c(O)c(C=O)c(O)c(C=O)c1O)C1CC[C@@H](C)C2=C[C@H](C(C)(C)O)CC[C@]21C (some centres not stated) | < 5.00 | < 5.00 | –
15 | CC(C)CC(=O)c1c(O)c(C=O)c(O)c(C[C@@]2(C)CC[C@H]3C2=C[C@H](C(C)(C)O)CC[C@H]3C)c1O | < 5.00 | < 5.00 | 5.37
16 | CC(C)C[C@@H](c1c(O)c(C=O)c(O)c(C=O)c1O)[C@@]1(C)CC[C@@H]2[C@@H]1[C@H]1[C@@H](CC[C@]2(C)O)C1(C)C | < 5.00 | < 5.00 | 5.25
17 | CC(C)C[C@@H](c1c(O)c(C=O)c(O)c(C=O)c1O)[C@@]1(C)CC[C@@H]2[C@@H]1[C@H]1[C@@H](CC[C@@]2(C)O)C1(C)C [MACROCARPAL A] | < 5.00 | < 5.00 | –
18 | CC(C)C[C@H](c1c(O)c(C=O)c(O)c(C=O)c1O)[C@@]1(C)CC[C@@H]2[C@@H]1[C@H]1[C@@H](CC[C@@]2(C)O)C1(C)C [MACROCARPAL B] | < 5.00 | < 5.00 | –
19 | C=C1CC[C@@H]2[C@H]([C@H]3[C@H]1CC[C@]3(C)[C@@H](CC(C)C)c1c(O)c(C=O)c(O)c(C=O)c1O)C2(C)C [MACROCARPAL C] | < 5.00 | < 5.00 | –
